Calls of active or inactive are those of the source. No cut-off for these calls is given here.
The compounds below were run against T1, Oxysterols receptor LXR-alpha (Homo sapiens, UniProt Q13133) (assay: Agonist activity at human recombinant LXRalpha expressed in Escherichia coli BL21 cells assessed as association of recombinant SRC1 to LXRalpha ligand binding domain by HTRF assay). Details: not given.
T1 sequence (Q13133 whole entry): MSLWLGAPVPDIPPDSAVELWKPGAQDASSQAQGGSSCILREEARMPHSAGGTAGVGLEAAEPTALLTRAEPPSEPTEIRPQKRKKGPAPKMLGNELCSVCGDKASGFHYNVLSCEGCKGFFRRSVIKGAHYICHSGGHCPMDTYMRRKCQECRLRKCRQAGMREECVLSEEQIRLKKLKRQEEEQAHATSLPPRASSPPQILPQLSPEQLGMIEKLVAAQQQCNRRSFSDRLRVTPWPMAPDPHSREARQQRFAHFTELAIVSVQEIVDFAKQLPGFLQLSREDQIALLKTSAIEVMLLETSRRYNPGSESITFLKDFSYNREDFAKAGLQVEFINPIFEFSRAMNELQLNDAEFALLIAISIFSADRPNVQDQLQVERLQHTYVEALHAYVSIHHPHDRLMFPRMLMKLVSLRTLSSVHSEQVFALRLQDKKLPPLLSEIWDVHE
For `CC(C)[C@H](C)[C@@]1(C)C[C@@H]1[C@@H](C)[C@H]1CC[C@H]2[C@@H]3C[C@@H](O)[C@@]4(O)C[C@@H](O)CC[C@]4(C)[C@@]3(O)[C@H](O)C[C@]12C`, the EC50 was 50 nM. `CC(C)=CCC[C@@H](C)[C@H]1C[C@H](O)[C@@]2(C)C3=CC[C@H]4C(C)(C)[C@@H](O)CC[C@]4(C)C3=CC[C@]12C` was tested, and the EC50 was 30 nM. With `CC(C)CCC[C@@H](C)[C@H]1CC[C@H]2C3=CC(=O)[C@H]4C[C@@H](O)CC[C@]4(C)[C@@]3(O)CC[C@]12C` [VIPERIDONE] the EC50 was greater than 15000 nM. `C=C(CC[C@@H](C)[C@H]1CC[C@H]2[C@@H]3[C@@H](O)[C@@H](O)[C@@]4(O)C[C@@H](O)CC[C@]4(C)[C@H]3CC[C@]12C)C(C)C` gave an EC50 of 170 nM. `C=C[C@@]1(C)CC=C2[C@@H](CC[C@@H]3[C@](C)(CO)CCC[C@@]23C)C1` was tested, and the EC50 was 390 nM. With `CC(C)[C@H](C)[C@@]1(C)C[C@@H]1[C@@H](C)[C@H]1CC[C@H]2[C@@H]3CC=C4C[C@@H](O)CC[C@]4(C)[C@@]3(O)[C@H](O)C[C@]12C` the EC50 was 450 nM.

What follows are compounds tested against T2, Oxysterols receptor LXR-beta (Homo sapiens, UniProt P55055) (assay: Agonist activity at human recombinant LXRbeta expressed in Escherichia coli BL21 cells assessed as association of recombinant SRC1 to LXRbeta ligand binding domain by HTRF assay). Details: not given.
T2 sequence (P55055 whole entry): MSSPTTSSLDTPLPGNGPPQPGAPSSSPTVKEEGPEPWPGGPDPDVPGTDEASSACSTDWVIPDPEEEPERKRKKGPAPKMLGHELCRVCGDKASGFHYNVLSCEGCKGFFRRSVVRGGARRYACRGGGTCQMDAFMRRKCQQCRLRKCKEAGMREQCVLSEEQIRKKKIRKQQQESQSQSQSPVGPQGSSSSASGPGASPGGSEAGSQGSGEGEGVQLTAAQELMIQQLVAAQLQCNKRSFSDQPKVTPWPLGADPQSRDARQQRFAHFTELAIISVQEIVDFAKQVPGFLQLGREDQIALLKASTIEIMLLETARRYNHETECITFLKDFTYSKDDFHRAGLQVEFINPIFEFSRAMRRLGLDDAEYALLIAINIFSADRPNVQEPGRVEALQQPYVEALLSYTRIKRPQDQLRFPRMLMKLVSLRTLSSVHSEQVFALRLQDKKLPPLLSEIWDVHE
`CC(C)=CCC[C@@H](C)[C@H]1C[C@H](O)[C@@]2(C)C3=CC[C@H]4C(C)(C)[C@@H](O)CC[C@]4(C)C3=CC[C@]12C` was tested, and the EC50 was greater than 50000 nM. `C=C[C@@]1(C)CC=C2[C@@H](CC[C@@H]3[C@](C)(CO)CCC[C@@]23C)C1` was tested, and the EC50 was greater than 50000 nM.

The compounds below were run against T3, Oxysterols receptor LXR-beta (Homo sapiens) (UniProt P55055) (assay: Agonist activity at human recombinant LXRbeta expressed in Escherichia coli BL21 cells assessed as association of recombinant SRC1 to LXRbeta ligand binding domain at 10 uM by HTRF assay). Details: not given.
T3 sequence (whole entry): T2 sequence (P55055 whole entry)
In the case of `CC(C)[C@H](C)[C@@]1(C)C[C@@H]1[C@@H](C)[C@H]1CC[C@H]2[C@@H]3C[C@@H](O)[C@@]4(O)C[C@@H](O)CC[C@]4(C)[C@@]3(O)[C@H](O)C[C@]12C`, the Activity is reported as “inactive”. `C=C(CC[C@@H](C)[C@H]1CC[C@H]2[C@@H]3[C@@H](O)[C@@H](O)[C@@]4(O)C[C@@H](O)CC[C@]4(C)[C@H]3CC[C@]12C)C(C)C` was tested, and the Activity was “inactive”.

These compounds were tested against T4, Oxysterols receptor LXR-alpha (Homo sapiens) (UniProt Q13133) (assay: Activity of human recombinant LXRalpha ligand binding domain-mediated transcriptional activity in human HEK293 cells with Gal4 reporter plasmid by luciferase reporter assay). Details: not given.
T4 sequence (whole entry): T1 sequence (Q13133 whole entry)
Assay type: cell-based
Summary of the method: (§1)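 Cell-based transactivation in HEK-293 cells with chimeric constructs: yeast Gal4 DNA-binding domain fused to the hinge region and LBD of LXRα or LXRβ. Agonist activity is read as fold induction over DMSO control.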
For `CCCc1c(OCCCSc2ccc(CC(=O)O)cc2Cl)ccc2c(C(F)(F)F)noc12`, the fold change (FC) was 20.

The compounds below were run against T4, Oxysterols receptor LXR-alpha (Homo sapiens) (assay: Activity of human recombinant LXRalpha ligand binding domain-mediated transcriptional activity in human HEK293 cells with Gal4 reporter plasmid at 2.2 uM by luciferase reporter assay). Details: not given.
Assay type: cell-based
Summary of the method: as §1
With `CC(C)=CCC[C@@H](C)[C@H]1C[C@H](O)[C@@]2(C)C3=CC[C@H]4C(C)(C)[C@@H](O)CC[C@]4(C)C3=CC[C@]12C` the fold change (FC) was 8.

These compounds were tested against T3, Oxysterols receptor LXR-beta (Homo sapiens) (assay: Activity of human recombinant LXRbeta ligand binding domain-mediated transcriptional activity in human HEK293 cells with Gal4 reporter plasmid by luciferase reporter assay). Details: not given.
Assay type: cell-based
Summary of the method: as §1
Work on `CCCc1c(OCCCSc2ccc(CC(=O)O)cc2Cl)ccc2c(C(F)(F)F)noc12` yielded a fold change (FC) of 35.

These compounds were tested against T3, Oxysterols receptor LXR-beta (Homo sapiens) (assay: Activity of human recombinant LXRbeta ligand binding domain-mediated transcriptional activity in human HEK293 cells with Gal4 reporter plasmid at 30 uM by luciferase reporter assay). Details: not given.
Assay type: cell-based
Summary of the method: as §1
`CC(C)[C@H](C)[C@@]1(C)C[C@@H]1[C@@H](C)[C@H]1CC[C@H]2[C@@H]3CC=C4C[C@@H](O)CC[C@]4(C)[C@@]3(O)[C@H](O)C[C@]12C` was tested, and the Activity was “inactive”.

What follows are compounds tested against Liver X receptor (LXR alpha AND LXR beta) (Homo sapiens) (UniProt Q13133+P55055) (assay: Selectivity of human recombinant LXRalpha over human recombinant LXRbeta). Details: not given.
Assay type: protein assay
With `CC(C)[C@H](C)[C@@]1(C)C[C@@H]1[C@@H](C)[C@H]1CC[C@H]2[C@@H]3CC=C4C[C@@H](O)CC[C@]4(C)[C@@]3(O)[C@H](O)C[C@]12C` the fold change (FC) was 40.

These compounds were tested against T4, Oxysterols receptor LXR-alpha (Homo sapiens) (assay: Activity of human recombinant LXRalpha ligand binding domain-mediated transcriptional activity in human HEK293 cells with Gal4 reporter plasmid at 30 uM by luciferase reporter assay). Details: not given.
Assay type: cell-based
Summary of the method: as §1
`CC(C)[C@H](C)[C@@]1(C)C[C@@H]1[C@@H](C)[C@H]1CC[C@H]2[C@@H]3CC=C4C[C@@H](O)CC[C@]4(C)[C@@]3(O)[C@H](O)C[C@]12C` was tested, and the fold change (FC) was 10.1.

What follows are compounds tested against T3, Oxysterols receptor LXR-beta (Homo sapiens). Details: BL21.
`CCCc1c(OCCCSc2ccc(CC(=O)O)cc2Cl)ccc2c(C(F)(F)F)noc12` showed an LC50 of 25 nM. In the case of `CC(C)[C@H](C)[C@@]1(C)C[C@@H]1[C@@H](C)[C@H]1CC[C@H]2[C@@H]3C[C@@H](O)[C@@]4(O)C[C@@H](O)CC[C@]4(C)[C@@]3(O)[C@H](O)C[C@]12C`, the LC50 is reported as 200 nM. Work on `CC(C)=CCC[C@@H](C)[C@H]1C[C@H](O)[C@@]2(C)C3=CC[C@H]4C(C)(C)[C@@H](O)CC[C@]4(C)C3=CC[C@]12C` yielded an LC50 greater than 15000 nM. Compound `C=C[C@@]1(C)CC=C2[C@@H](CC[C@@H]3[C@](C)(CO)CCC[C@@]23C)C1` has an LC50 of 730 nM. Work on `CC(C)[C@H](C)[C@@]1(C)C[C@@H]1[C@@H](C)[C@H]1CC[C@H]2[C@@H]3CC=C4C[C@@H](O)CC[C@]4(C)[C@@]3(O)[C@H](O)C[C@]12C` yielded an LC50 of 50000 nM.
